What was measured:
[1] = target: T1, TRPV3 (Homo sapiens, UniProt Q8NET8); assay: Selectivity Ca2+ assay in TRPV3-expressing HEK293 cells; assay type: cell-based; conditions: 1s 50 μM; Fluo-8
T1 sequence (Q8NET8 1-790): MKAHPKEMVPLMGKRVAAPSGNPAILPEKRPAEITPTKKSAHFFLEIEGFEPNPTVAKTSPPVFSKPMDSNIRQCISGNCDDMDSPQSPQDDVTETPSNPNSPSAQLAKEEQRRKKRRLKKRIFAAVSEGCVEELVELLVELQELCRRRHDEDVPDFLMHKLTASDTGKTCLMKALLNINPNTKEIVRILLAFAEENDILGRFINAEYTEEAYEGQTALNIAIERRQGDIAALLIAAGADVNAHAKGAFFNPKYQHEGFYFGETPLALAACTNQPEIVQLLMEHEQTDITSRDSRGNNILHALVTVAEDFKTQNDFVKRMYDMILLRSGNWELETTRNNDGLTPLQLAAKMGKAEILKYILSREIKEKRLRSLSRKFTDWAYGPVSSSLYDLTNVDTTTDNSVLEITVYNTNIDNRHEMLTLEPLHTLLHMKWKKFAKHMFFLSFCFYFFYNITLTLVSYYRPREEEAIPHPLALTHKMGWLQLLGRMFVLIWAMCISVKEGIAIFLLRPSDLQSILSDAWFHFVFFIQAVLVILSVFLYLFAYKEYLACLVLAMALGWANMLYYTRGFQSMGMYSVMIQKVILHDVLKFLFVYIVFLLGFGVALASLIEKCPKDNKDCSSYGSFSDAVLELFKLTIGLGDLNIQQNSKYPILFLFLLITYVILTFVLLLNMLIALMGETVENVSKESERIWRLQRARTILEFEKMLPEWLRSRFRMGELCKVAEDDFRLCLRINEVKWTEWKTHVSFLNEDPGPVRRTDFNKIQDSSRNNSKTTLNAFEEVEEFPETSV

[2] = test system: AGS cells; assay: MTT cell viability assay, AGS; assay type: cell-based, human; conditions: Homo sapiens, AGS, 72 h, read-out: IC50 cell proliferation, AGS
In short: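 Cells were seeded at 2000 per well, incubated overnight and exposed to test compound for 72 h. MTT was added for 4 h, formazan was dissolved in DMSO and absorbance was read at 570 nm. Viability was normalized to untreated wells, giving mean ± SEM of three trials. IC50 was calculated from relative survival.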

[3] = test system: MKN-45 cells; assay: Wound-healing migration assay; assay type: cell-based, human; conditions: 5 μM, 24 h
In short: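 MKN-45 cells were seeded and cultured overnight, then scratched with a pipette tip and treated with test compound. The wound was imaged at 0 and 24 h. The width of the cell-free zone was measured at six positions, and relative migration distance was calculated. A positive-control compound was run alongside.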

[4] = test system: MKN-45 cells; assay: Boyden chamber / Transwell cell migration assay; assay type: cell-based, human; conditions: 24 h
In short: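 MKN-45 cells in serum-free medium were seeded with test compound on uncoated Transwell membranes (8 μm pores), with complete medium containing 10% FBS in the lower chamber, and left to migrate for 24 h. Cells on the upper surface were removed. Cells on the underside were fixed, stained with crystal violet and counted in six random fields. A positive-control compound was run alongside.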

COc1cccc2sc(N(CCN(C)C)C(=O)c3ccc4c(c3)CCCC4)nc12 [Compound 1s, N-(2-(dimethylamino)ethyl)-N-(4-methoxybenzo[d]thiazol-2-yl)-5,6,7,8-tetrahydronaphthalene-2-carboxamide]
Effect on agonist-induced Ca2+ response, TRPV3 [1]: did not significantly affect
IC50 [2]: 12 ± 1.01 µM
MKN-45 cell migration (wound healing) [3]: inhibited the MKN-45 cell migration
MKN-45 cell invasion (movement through the pores toward chemoattractant) [4]: inhibited
